High-throughput results: PubChem, several laboratories
Compounds with a hit are over-represented: about 1.8% of the library has one in this group of screens.
GalR3 antag – blocks the human galanin receptor 3. AID 651719. O60755. HEK293 GalR3-CNG cAMP membrane potential fluorescence; galR3 body fused to GalR1 C-terminus. hit rate 0.44% among 360,000. inhibition, % at 3 µM;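 active = inhibition above the screen-wide average plus 3 SD, cut at about 13% in these data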;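 note: forskolin and galanin both at EC90 stimulate the cells; cAMP rise reported by CNG channel membrane potential dye signal; 0% = forskolin plus galanin with DMSO and 100% = forskolin alone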
Target sequence (O60755 1-299 limits assumed): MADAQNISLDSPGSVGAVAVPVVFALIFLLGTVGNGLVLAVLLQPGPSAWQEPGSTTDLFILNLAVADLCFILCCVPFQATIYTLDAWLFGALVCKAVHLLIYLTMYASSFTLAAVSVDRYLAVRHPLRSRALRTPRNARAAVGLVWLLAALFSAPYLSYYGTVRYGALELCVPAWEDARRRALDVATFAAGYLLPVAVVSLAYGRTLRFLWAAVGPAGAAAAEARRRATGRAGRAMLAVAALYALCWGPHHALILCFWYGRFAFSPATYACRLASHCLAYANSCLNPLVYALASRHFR
NR2E3 ag-1 – agonists of human NR2E3 nuclear receptor | CHO-S Gal4-NCOR/VP16-NR2E3 two-hybrid, luciferase | hit rate 0.35% among 360,000 | Q9Y5X4 | inhibition of corepressor binding, % at 3.98 µM;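 active = inhibition above the mean of all tested compounds plus 3 SD, cut at about 70% in these data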;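 note: 0% = DMSO with NR2E3 transfected cells and 100% = cells lacking NR2E3 construct; higher means lower luciferase signal from less NR2E3 corepressor binding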
Target sequence (Q9Y5X4 whole entry, looked up, the tested form may be a part): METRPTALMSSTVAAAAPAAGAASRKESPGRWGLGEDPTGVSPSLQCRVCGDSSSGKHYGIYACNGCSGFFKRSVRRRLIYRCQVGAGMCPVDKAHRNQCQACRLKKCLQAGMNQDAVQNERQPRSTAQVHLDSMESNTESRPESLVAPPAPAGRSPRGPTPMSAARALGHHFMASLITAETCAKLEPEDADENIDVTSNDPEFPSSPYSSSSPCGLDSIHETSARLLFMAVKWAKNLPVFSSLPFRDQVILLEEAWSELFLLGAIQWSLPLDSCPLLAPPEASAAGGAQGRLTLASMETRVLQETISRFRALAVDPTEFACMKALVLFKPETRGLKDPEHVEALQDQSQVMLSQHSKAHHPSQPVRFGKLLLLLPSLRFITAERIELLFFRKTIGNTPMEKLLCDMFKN
697 NFkB inh – lowers PMA/ionomycin-induced NF-kB signal in 697 B cells; hit rate 0.33% among 330,000; inhibition, % at 4 µM; 697 B-cell NF-kB luciferase reporter, 16 h; in the data active = inhibition above about 35%
Jurkat NFkB inh – inhibitors of the PMA/ionomycin-induced NF-kB reporter in Jurkat cells | PMA/ionomycin-induced NF-kB luciferase reporter, luminescence | inhibition, % at 4 µM | hit rate 0.53% among 330,000 | AID 435003; in the data active = inhibition above about 50%
NR2E3 ag-2 – NR2E3 (human) agonism | Q9Y5X4 | hit rate 0.12% among 320,000 | inhibition of corepressor binding, % at 4.78 µM | AID 2300 | GST-NR2E3/biotin-RetCOR TR-FRET, 1536-well;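 active = percent inhibition above the cutoff of mean plus 3 SD of all tested compounds, set per screening campaign, cut at about 20% in these data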;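 note: 0% = DMSO wells and 100% = biotin wells as full block of FRET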
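system = GST-tagged NR2E3 plus biotinylated RetCOR corepressor | input = 1.35 nM GST-NR2E3 | also added = 7 nM biotin-RetCOR | schedule = 5 h incubation at 4 °C | measured by = TR-FRET with europium anti-GST and streptavidin-D2, 340 nm excitation | read-out = percent loss of FRET ratio relative to control wells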
Gli-Sufu antag – Gli-Sufu pathway antagonism; hit rate 0.74% among 340,000; Sufu-KO-LIGHT fibroblasts, Gli luciferase reporter luminescence; inhibition, % at 5 µM;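 active = inhibition above about 55%, limit read from the data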;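 note: 0% = DMSO-treated cells and 100% = wells with medium but no cells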
GalR3 antag conf – confirmation of human galanin receptor 3 antagonists | shares compounds with GalR3 antag | HEK293 GalR3 CNG cAMP biosensor, membrane potential fluorescence; galR3 fused to GalR1 carboxy tail; challenged with forskolin and galanin at EC90 | inhibition, % at 3 µM | hit rate 59% among 1,600 | AID 652245;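 active = inhibition above the primary screen's cutoff, the mean inhibition of all screened compounds plus 3 SD, cut at about 13% in these data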;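 note: 0% = forskolin plus galanin and 100% = forskolin alone with DMSO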
CNG parental – acts as nonspecific agonist in parental HEK-CNG cells; HEK293-CNG parental cells, cAMP membrane potential fluorescence; normalised: DMSO wells 0%, forskolin wells 100%; AID 652268; hit rate 10% among 1,600; shares compounds with GalR3 antag; activation, % at 3 µM; in the data active = activation above about 1.3%
* marks the source's active call; other numbers are inactive results; x = no result shown; ! = not active in a repeat.

SMILES | GalR3 antag | NR2E3 ag-1 | 697 NFkB inh | Jurkat NFkB inh | NR2E3 ag-2 | Gli-Sufu antag | GalR3 antag conf | CNG parental
COc1ccc(-c2ccc(C(=O)NCc3ccc(C(F)(F)F)cc3)c3occc23)c(C)c1 | -7.7 | -12.7 | x | x | x | x | x | x
Cc1cc2c(nc1C)CCCN2S(=O)(=O)c1ccc(C#N)cc1 | -4.7 | x | x | x | x | x | x | x
CN(CC(=O)Nc1cccc(F)c1)C(=O)c1cccc(S(=O)(=O)N2CCN(c3ccccc3)CC2)c1 | -4.7 | 25.9 | -24.8 | 13.2 | -2.8 | 24.9 | x | x
C[C@@H]1COc2cc(N3CCCC3)ccc2S(=O)(=O)N1 | -6.8 | x | x | x | x | x | x | x
C=CCN1C=C2C(=O)C(C)(OC(=O)c3ccc(OC)cc3)C(=O)C(c3ccco3)=C2C=C1CCCC (stereo not drawn) | -2.6 | 9.3 | 10.8 | -17.8 | 14.0 | -4.7 | x | x
CCCCC[C@H](O)/C=C/C1C(=O)C=C[C@H]1C/C=C\CCCC(=O)OC (stereo partly drawn) | 64.3* | -10.5 | x | x | x | -0.2 | 80.0* | 0.2
CCOc1ccc(S(=O)(=O)Nc2nc3ccccc3nc2N2CCN(C)CC2)cc1 | 20.3* | -48.5 | 7.5 | -17.5 | 0.5 | -8.2 | 17.1* | 0.4
COCCN(Cc1cc2cc(C)ccc2[nH]c1=O)S(=O)(=O)c1ccc(Cl)cc1 | 73.5* | -11.9 | -21.7 | 13.8 | -1.7 | -6.3 | 3.8 | 0.3
O=C(C=Cc1cccc(O)c1)c1ccccc1O | -1.9 | -15.1 | x | x | x | -33.2 | x | x
CCc1ccc(NC(=O)C2CCN(S(=O)(=O)c3ccc4c(c3)CC(C)N4C(C)=O)CC2)cc1 (stereo not drawn) | 38.5* | 35.0 | -5.0 | 31.0 | 2.6 | 42.7 | 7.2 | -0.5
O=C(COc1ccc(Br)cc1Br)NC1CCCC1 | 42.2* | -75.4 | -138.5 | -16.1 | 1.8 | -47.8 | 72.9* | -0.1
CC(Oc1ccc(Cl)cc1Cl)C(=O)Nc1cccc(O)c1 (stereo not drawn) | 14.5* | -12.6 | 12.0 | -18.7 | 9.6 | -16.1 | 15.1* | 0.2
O=C(O)CNC(=S)N(Cc1ccccc1Cl)C1CCCCC1 | 14.4* | 3.6 | 14.3 | -1.0 | 4.3 | -0.3 | -0.1 | -0.2
Cc1ccc(-n2ncc3c(N4CCCC4)ncnc32)c(C)c1 | -1.6 | -54.8 | -43.2 | -24.7 | 4.2 | -29.4 | x | x
O=C(Nc1ccncc1)c1ccc2c(c1)C(=O)N(C1CCCCC1)C2=O | 45.9* | 11.4 | -16.0 | -12.3 | -1.2 | -6.0 | 57.4* | -0.6
Oc1ccc(C(c2nnnn2CCc2ccccc2)N2CCN(c3nc4ccccc4s3)CC2)cc1 (stereo not drawn) | 23.0* | -2.2 | 0.4 | -0.3 | 2.8 | 8.0 | 1.4 | -0.6
CON(C)C(=O)C(C)(C)CC#CCN(CC#Cc1ccccc1)S(=O)(=O)c1ccc(C)cc1 | -7.1 | x | x | x | x | x | x | x
CCOC(=O)C1=C(C(=O)OCC)C2N(Cc3ccc(Br)cc3)c3ccccc3[C@@]23C[C@@H](C(=O)OC)N(S(=O)(=O)c2ccc(OC)cc2)C3=N1 (stereo partly drawn) | -4.9 | x | x | x | x | x | x | x
CCOC(=O)N1CCN(C(=O)CSCc2ccc(Br)cc2)CC1 | x | -24.0 | 2.1 | 15.7 | -2.8 | -23.2 | 1.9 | 0.2
CC(C)c1ccc(CN2CCN(C(=O)CSc3nnnn3C3CC3)CC2)cc1 | 96.7* | 13.7 | -11.9 | 40.9 | 5.8 | 5.7 | 106.5* | -0.3
O=C(O)c1nn(CCSc2ccccc2F)c(=O)c2ccccc12 | 26.6* | -25.7 | -14.4 | 2.6 | 2.3 | 2.3 | 9.2 | 0.2
O=C(CSC1=NCCS1)Nc1ccnc2ccccc12 | 99.1* | 38.8 | -47.5 | 16.4 | 0.3 | 48.9 | 108.8* | -0.3
OC[C@@H]1CN(Cc2ccccc2)C[C@H](n2cnc3c(NC4CC4)ncnc32)O1 | -3.0 | 16.5 | x | x | x | x | x | x
COc1ccccc1CNc1nc(NC(C)C)nc2cc(-c3ccccc3)sc12 | -7.6 | -3.9 | x | x | x | x | x | x
O=C(Cc1ccc(Nc2nc3ccc(Br)cc3[nH]2)cc1)NCCc1cccs1 | 15.3* | 9.5 | -7.7 | -2.0 | -1.1 | 2.0 | 27.0* | -0.9
SMILES | GalR3 antag | NR2E3 ag-1 | 697 NFkB inh | Jurkat NFkB inh | NR2E3 ag-2 | Gli-Sufu antag | GalR3 antag conf | CNG parental
CS(=O)(=O)N1CCN(c2ccccc2NC(=O)c2ccc(Cl)cc2)CC1 | x | -17.2 | -27.8 | -17.3 | -1.2 | -1.9 | 11.8 | 0.1
O=C(CN1CCC(c2nc3ccccc3s2)CC1)NCc1cccs1 | 78.2* | 29.4 | -33.4 | 21.4 | 3.2 | -2.6 | 75.8* | 1.8*
Cc1ccc(S(=O)(=O)N2c3cc(C)ccc3OCC2C(C)(C)C)cc1 (stereo not drawn) | -5.0 | -32.0 | -5.6 | 32.3 | 1.1 | 7.3 | x | x
COc1ccc(NC(=O)c2ccc(CNc3c(NC4CCCCC4)c(=O)c3=O)cc2)c(OC)c1 | 14.0*! | -33.3 | 18.9 | 22.6 | 2.5 | 0.1 | 4.4 | 0.0
CCC(=O)Nc1nc(-c2ccc3c(c2)CC(C)N3S(C)(=O)=O)cs1 (stereo not drawn) | -6.7 | -49.2 | 3.8 | -12.5 | 1.9 | -26.7 | x | x
Cc1ccccc1NC(=O)N1CCCC1C(=O)NCc1cccs1 (stereo not drawn) | x | -6.1 | 9.1 | 1.5 | 3.0 | 3.0 | 1.4 | -1.5
Cc1ccc(S(=O)(=O)N2CCOCC2)cc1NC(=O)c1cccc(S(=O)(=O)N2CCCC2)c1 | x | -15.7 | -1.9 | -7.3 | -0.5 | -0.4 | 3.2 | 0.1
O=C(O)CCCn1cc(NC(=O)c2c(F)cccc2F)cn1 | 15.4* | -12.6 | 15.0 | 7.3 | 0.4 | -12.5 | 5.2 | 0.1
Cc1cc(=O)c2ccc(C(F)(F)F)cc2[nH]1 | 4.6 | 1.1 | -13.7 | -5.0 | 4.1 | 1.4 | x | x
COc1ccc(CC2(CO)CCN(Cc3cccc(OC)c3OC)CC2)cc1 | 26.1* | -4.9 | 1.0 | 7.9 | -0.3 | 3.6 | 1.6 | 2.1*
Cc1cc(C)n(C(=O)COc2ccc(Cl)cc2Cl)n1 | 14.2* | -15.0 | 13.3 | -4.0 | -2.2 | -1.1 | 15.7* | 0.5
N#C/C(=C/c1cn(-c2ccccc2)nc1-c1cccc(S(=O)(=O)N2CCCC2)c1)C(=O)NCc1ccco1 | 13.8* | -18.1 | -2.1 | -5.3 | 3.0 | -2.1 | 23.0* | 0.6
CC1CCCCN1S(=O)(=O)c1ccc(S(=O)(=O)N(Cc2ccccc2)Cc2ccco2)cc1 (stereo not drawn) | 12.8* | -1.1 | -7.0 | 17.0 | -2.7 | 9.3 | 11.0 | -0.8
CC(C)(C)c1ccc(C(=O)Nc2ccc(CN3CCS(=O)(=O)CC3)cc2)cc1 | 33.9* | -14.4 | -33.8 | 41.7 | -2.6 | -9.0 | 103.4* | -0.5
COc1ccc(OC)c(S(=O)(=O)N2CCCCC2C(=O)N2CCN(c3ccccn3)CC2)c1 (stereo not drawn) | 14.2* | -25.8 | -7.2 | -15.8 | 2.4 | 10.8 | 4.2 | 0.1
